Measurements from ChEMBL document CHEMBL1921722, “In vitro and in vivo evaluation of select kahalalide F analogs with antitumor and antifungal activities” (Bioorg Med Chem, 2011).
Values after ≈ are worked out from the molar mass of the structure shown. Active and inactive are the calls of the source.

Key:
UACC-257 = assay: Cytotoxicity against human UACC257 cells by sulforhodamine B assay; type: functional; settings: read-out: GI50
How it was run: (§1)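 NCI Developmental Therapeutics Program 60-cell-line human tumor panel screen, run at NCI. A single-concentration pre-screen was followed by a five-concentration dose-response in 10-fold steps. GI50 is the concentration that reduces growth of treated cells to half that of untreated control cells. TGI is the concentration that completely halts growth.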

SK-OV-3 = assay: Cytotoxicity against human SKOV3 cells by sulforhodamine B assay; type: functional; settings: read-out: GI50; how it was run: as §1
PC-3 = assay: Cytotoxicity against human PC3 cells by sulforhodamine B assay; type: functional; settings: for GI50: read-out: GI50; how it was run: as §1
DU-145 = assay: Cytotoxicity against human DU145 cells by sulforhodamine B assay; type: functional; settings: read-out: GI50
How it was run: (§2)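 Run by the NCI Developmental Therapeutics Program on its 60-line human tumour cell panel using the standard procedure. Compounds went through a single-concentration prescreen first, and those active by NCI criteria went on to a five-concentration growth-inhibition test. GI50 is the concentration that cuts growth of treated cells to half that of untreated control cells.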

Hs-578T = assay: Cytotoxicity against human Hs578T cells by sulforhodamine B assay; type: functional; how it was run: as §1
RPMI-8226 = assay: Cytotoxicity against human RPMI8226 cells by sulforhodamine B assay; type: functional; settings: read-out: GI50; how it was run: as §1
A549 = assay: Cytotoxicity against human A549 cells by sulforhodamine B assay; type: functional; settings: read-out: GI50
How it was run: (§3)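 Run at NCI in the DTP 60-cell-line human tumor panel by standard procedure. Compounds were first screened at a single concentration, then tested at five tenfold-spaced concentrations. GI50 is the concentration reducing treated-cell growth to half that of untreated controls; TGI is the concentration completely halting growth.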

NCI-H322M = assay: Cytotoxicity against human NCI-H322M cells by sulforhodamine B assay; type: functional; settings: read-out: GI50; how it was run: as §1
COLO 205 = assay: Cytotoxicity against human COLO205 cells by sulforhodamine B assay; type: functional; settings: read-out: GI50; how it was run: as §3
HCC 2998 = assay: Cytotoxicity against human HCC2998 cells by sulforhodamine B assay; type: functional; settings: read-out: GI50; how it was run: as §2
HT-29 = assay: Cytotoxicity against human HT-29 cells by sulforhodamine B assay; type: functional; settings: read-out: GI50; how it was run: as §2
KM12 = assay: Cytotoxicity against human KM12 cells by sulforhodamine B assay; type: functional; settings: read-out: GI50; how it was run: as §1
SNB-75 = assay: Cytotoxicity against human SNB75 cells by sulforhodamine B assay; type: functional; settings: read-out: GI50; how it was run: as §1
Candida albicans = assay: Antimicrobial activity against Candida albicans ATCC 90028 by CLSI method; type: functional, organism-based
Cryptococcus neoformans = assay: Antimicrobial activity against Cryptococcus neoformans ATCC 90113 by CLSI method; type: functional, organism-based
Aspergillus fumigatus = assay: Antimicrobial activity against Aspergillus fumigatus ATCC 90906 by CLSI method; type: functional, organism-based
Staphylococcus aureus = assay: Antimicrobial activity against methicillin-resistant Staphylococcus aureus ATCC 43300 by CLSI method; type: functional, organism-based
Escherichia coli = assay: Antimicrobial activity against Escherichia coli ATCC 35218 by CLSI method; type: functional, organism-based
[1] = Acute toxicity in iv dosed mouse assessed as mortality; settings: in vivo
Pseudomonas aeruginosa = assay: Antimicrobial activity against Pseudomonas aeruginosa ATCC 27853 by CLSI method; type: functional, organism-based
[2] = tested on: Mycobacterium intracellulare; assay: Antimicrobial activity against Mycobacterium intracellular ATCC 23068 after 5 days by MABA assay; type: functional, organism-based; settings: ATCC 23068, 120 h
How it was run: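 M. intracellulare was tested by a modified Franzblau method. Samples were serially diluted in 20% DMSO/saline, run in duplicate, and inocula were adjusted by OD630. […] IC50 is 50% growth inhibition; MIC is the lowest concentration with no detectable growth.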

Fusarium sp. = assay: Antimicrobial activity against Fusarium sp. by CLSI method; type: functional, organism-based

Question: Which GI50 (UACC-257) does the source give for `CC(=O)O[C@H]1C(=O)[C@@]2(C)[C@H]([C@H](OC(=O)c3ccccc3)[C@]3(O)C[C@H](OC(=O)[C@H](O)[C@@H](NC(=O)c4ccccc4)c4ccccc4)C(C)=C1C3(C)C)[C@]1(OC(C)=O)CO[C@@H]1C[C@@H]2O` [PACLITAXEL] here?
Answer: 40 nM

Question: And the GI50 (SK-OV-3)?
Answer: 8 nM

Question: What about the GI50 (PC-3) of the same molecule?
Answer: 4 nM

Question: What about the TGI (PC-3; read-out: TGI) of the same molecule?
Answer: 10000 nM

Question: And the GI50 (DU-145)?
Answer: 5 nM

Question: What about the GI50 (Hs-578T; read-out: GI50) of the same molecule?
Answer: 3 nM

Question: And the TGI (Hs-578T; read-out: TGI)?
Answer: 100 nM

Question: What about the GI50 (RPMI-8226) of the same molecule?
Answer: 2 nM

Question: What about the GI50 (A549) of the same molecule?
Answer: 4 nM

Question: What about the GI50 (NCI-H322M) of the same molecule?
Answer: 13 nM

Question: And the GI50 (COLO 205)?
Answer: 3 nM

Question: And the GI50 (HCC 2998)?
Answer: 3 nM

Question: And the GI50 (HT-29)?
Answer: 2 nM

Question: And the GI50 (KM12)?
Answer: 4 nM

Question: What about the GI50 (SNB-75) of the same molecule?
Answer: 4 nM

Question: With `C/C=C1\NC(=O)[C@H](Cc2ccccc2)NC(=O)[C@@H](C(C)C)NC(=O)[C@@H]([C@H](C)CC)NC(=O)[C@H](NC(=O)[C@H](NC(=O)[C@H](CCCN)NC(=O)[C@H]2CCCN2C(=O)[C@H](NC(=O)[C@@H](NC(=O)[C@@H](NC(=O)[C@H](NC(=O)CCCC(C)C)C(C)C)[C@@H](C)O)C(C)C)C(C)C)[C@H](C)CC)[C@H](C)OC(=O)[C@H](C(C)C)NC1=O` [KAHALALIDE F] as the molecule, how does the GI50 (PC-3) read?
Answer: 170 nM

Question: And the MFC (Candida albicans)?
Answer: 20 µM (≈ 29.6 µg/mL)

Question: What about the MIC (Candida albicans) of the same molecule?
Answer: 10 µM (≈ 14.8 µg/mL)

Question: What about the MFC (Cryptococcus neoformans) of the same molecule?
Answer: 5 µM (≈ 7.39 µg/mL)

Question: What about the MIC (Cryptococcus neoformans) of the same molecule?
Answer: 5 µM (≈ 7.39 µg/mL)

Question: What about the MFC (Aspergillus fumigatus) of the same molecule?
Answer: 20 µM (≈ 29.6 µg/mL)

Question: What about the MIC (Aspergillus fumigatus) of the same molecule?
Answer: 10 µM (≈ 14.8 µg/mL)

Question: And the Activity (Staphylococcus aureus)?
Answer: inactive

Question: What about the Activity (Escherichia coli) of the same molecule?
Answer: inactive

Question: And the MTD [1]?
Answer: 0.28 mg/kg

Question: And the Activity (Pseudomonas aeruginosa)?
Answer: inactive

Question: And the IC50 [2]?
Answer: > 20000 nM

Question: What about the MBC [2] of the same molecule?
Answer: > 20 µM

Question: What about the MIC [2] of the same molecule?
Answer: > 20 µM

Question: And the Activity (Fusarium sp.)?
Answer: Active

Question: Which IC50 (Candida albicans) does the source give for `C[C@@H]1[C@H](O)[C@@H](C)/C=C/C=C/C=C/C=C/C=C/C=C/C=C/[C@H](O[C@@H]2O[C@H](C)[C@@H](O)[C@H](N)[C@@H]2O)C[C@@H]2O[C@](O)(C[C@@H](O)C[C@@H](O)[C@H](O)CC[C@@H](O)C[C@@H](O)CC(=O)O[C@H]1C)C[C@H](O)[C@H]2C(=O)O` [AMPHOTERICIN B] here?
Answer: 250 nM

Question: What about the MFC (Candida albicans) of the same molecule?
Answer: 1.25 µM (≈ 1.16 µg/mL)

Question: What about the MIC (Candida albicans) of the same molecule?
Answer: 0.625 µM (≈ 0.578 µg/mL)

Question: And the MFC (Cryptococcus neoformans)?
Answer: 0.06 µM (≈ 0.0554 µg/mL)

Question: And the MIC (Cryptococcus neoformans)?
Answer: 0.016 µM (≈ 0.0148 µg/mL)

Question: What about the MFC (Aspergillus fumigatus) of the same molecule?
Answer: 2.5 µM (≈ 2.31 µg/mL)

Question: And the MIC (Aspergillus fumigatus)?
Answer: 2.5 µM (≈ 2.31 µg/mL)

Question: For `O=C(O)c1cn(C2CC2)c2cc(N3CCNCC3)c(F)cc2c1=O` [CIPROFLOXACIN], which MBC [2] is on record?
Answer: > 1 µM

Question: What about the MIC [2] of the same molecule?
Answer: 1 µM (≈ 0.331 µg/mL)
